# IDH1 mut inh: inhibitors of IDH1 R132H reductase, primary screen, biochemical, plate reader, single point; inhibition, % at 10 µM; Isocitrate dehydrogenase [NADP] cytoplasmic (Homo sapiens), O75874; diaphorase/resazurin fluorescence, 60 min; hit rate 0.18% among 70,000; in the data active means inhibition above about 34%; inconclusive means no clear call, values can overlap the other calls; inactive means below about 11%;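 further: 0% = DMSO and 100% = no enzyme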
# Target sequence (O75874 whole entry R132H): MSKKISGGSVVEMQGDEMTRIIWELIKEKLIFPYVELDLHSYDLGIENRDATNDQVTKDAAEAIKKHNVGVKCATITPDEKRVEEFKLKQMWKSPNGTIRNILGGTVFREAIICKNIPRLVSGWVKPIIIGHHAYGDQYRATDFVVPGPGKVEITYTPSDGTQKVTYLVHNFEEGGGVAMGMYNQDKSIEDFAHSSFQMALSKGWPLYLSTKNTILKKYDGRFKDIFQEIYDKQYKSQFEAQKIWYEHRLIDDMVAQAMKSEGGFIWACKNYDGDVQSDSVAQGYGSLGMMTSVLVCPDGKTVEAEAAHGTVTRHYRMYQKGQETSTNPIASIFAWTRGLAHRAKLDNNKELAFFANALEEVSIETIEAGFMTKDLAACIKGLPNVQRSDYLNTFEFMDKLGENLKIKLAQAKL
# T cruzi growth-1: T. cruzi intracellular proliferation inhibitors, primary screen, cell-based, beta-gal Tulahuen parasites, NIH3T3 host, luminescence; hit rate 5.9% among 77,000; T. cruzi beta-gal in NIH3T3, GalScreen luminescence, 90 h; inhibition, % at 8.34 µM; AID 624255, 2012;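 active means mean inhibition above about 93%, with at least 55% of replicates each passing it, limit read from the data, passing the limit was not always enough; inconclusive means only one of those two conditions holds; inactive means neither condition holds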
# GASC1 inh: inhibitors of GASC-1 (KDM4C) histone demethylase, primary screen, biochemical, single concentration HTS | Lysine-specific demethylase 4C (Homo sapiens), Q9H3R0 | GST-KDM4C 2-372, H3K9me3 peptide, LANCE TR-FRET | inhibition, % at 12.5 µM | hit rate 0.15% among 96,000;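 active means mean replicate inhibition above about 25%, with at least 55% of replicates also reaching it, limit read from the data, passing the limit was not always enough; inconclusive means only one of those two conditions met; inactive means neither condition met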
#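 reagent = H3K9me3 peptide substrate, Fe(II), 2-oxoglutarate | system = GST-tagged GASC-1 (JMJD2C) catalytic fragment, aa 2-372 | amount = enzyme final amount 10 nM | read-out = Fall in 671/618 emission ratio as inhibition | medium = HEPES buffer, pH 7.5, plus ascorbate | schedule = 30 min reaction, 60 min detection, RT | measured by = LANCE TR-FRET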
# T cruzi growth-2: T. cruzi intracellular proliferation inhibitors, confirmation, cell-based, NIH3T3 host, beta-gal parasite, luminescence, cherry-pick; AID 651739, 2012; inhibition, % at 8.35 µM; hit rate 72% among 5,600; shares compounds with T cruzi growth-1; T. cruzi beta-gal in NIH3T3, GalScreen luminescence, 90 h;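 active means mean replicate inhibition above about 95% and at least 55% of replicates individually reaching it, limit read from the data; inconclusive means only one of the two criteria is met; inactive means neither criterion is met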
# T cruzi growth-3: inhibitors of intracellular T. cruzi replication, confirmation, NIH3T3 host cells, beta-gal parasites, cherry-pick, set 2. inhibition, % at 2.09 µM. T. cruzi beta-gal in NIH3T3, GalScreen luminescence, 90 h. shares compounds with T cruzi growth-1. hit rate 21% among 5,600;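 active means mean inhibition above about 95%, with at least 55% of replicates also reaching it, limit read from the data; inconclusive means meets just one of the two conditions; inactive means meets neither condition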;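 further: plate controls were neutral control median for no effect and positive control median for full effect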
# NIH3T3 tox: cytotoxicity in mouse NIH/3T3 fibroblasts, confirmation, cytotoxicity control for T. cruzi proliferation inhibitor project, cell-based, cherry-pick, single point; shares compounds with T cruzi growth-1; NIH/3T3 viability, CellTiter-Glo ATP luminescence, 90 h; cytotoxicity (signal decrease), % at 8.35 µM; hit rate 14% among 5,600; AID 651742, 2012;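 active means mean signal decrease across replicates above about 35% based on untreated-well scatter, with enough replicates individually passing, limit read from the data; inconclusive means no rule stated though some were filed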;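 further: 0% = median of neutral control wells and 100% = median of positive control wells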
# 3T3 cytotox 2: NIH/3T3 fibroblast cytotoxicity, confirmation, cytotoxicity control, cell-based, cherry-pick, single point, set 2; shares compounds with T cruzi growth-1; NIH/3T3 viability, CellTiter-Glo ATP luminescence, 90 h; inhibition, % at 24.9 µM; hit rate 56% among 5,600; AID 651744, 2012;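 active means mean loss of cell viability signal at or above a set limit, and enough replicates individually reaching it; inconclusive means meets only the mean limit or only the replicate share; inactive means meets neither condition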;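 further: 0% = median of neutral control wells and 100% = median of positive control wells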
# * hit, by the source's call; ? = inconclusive; · = no result given. This excerpt belongs to a sample that is enriched for hits.
SMILES,IDH1 mut inh,T cruzi growth-1,GASC1 inh,T cruzi growth-2,T cruzi growth-3,NIH3T3 tox,3T3 cytotox 2
Cc1ccc(S(=O)(=O)N(C)CC(=O)Nc2ccc(Br)cc2C)cc1,0.1,·,·,·,·,·,·
N#C[C@@H]1[C@@H](c2ccc(-c3ccccc3F)cc2)[C@H](CO)N1C(=O)C1CC1,·,62.8,0.1,·,·,·,·
CCC(=O)N1CC[C@H]2[C@@H]1c1cc(-c3ccc(F)cc3)ccc1N(C)[C@H]2CO,·,?,-1.1,107.7*,71.4,-8.2,21.4
COc1ccc(NC(=O)CSc2ncnc3c2sc2nc(N4CCOCC4)c4c(c23)CC(C)(C)OC4)cc1,0.8,·,·,·,·,·,·
CN(C)CC#Cc1ccc([C@@H]2[C@H]3CN(C(=O)Nc4cc(F)ccc4F)CCCCN3[C@H]2CO)cc1,·,117.0*,2.9,43.4,-30.1,?,103.3*
COc1ccc(S(=O)(=O)N(C)C[C@H]2Oc3cc(C#CC4CCCCC4)ccc3S(=O)(=O)N([C@@H](C)CO)C[C@H]2C)cc1,·,79.7,-1.2,·,·,·,·
Cc1ccc(S(=O)(=O)N(C)C[C@H]2Oc3cc(C4=CCCC4)ccc3S(=O)(=O)N([C@H](C)CO)C[C@@H]2C)cc1,0.9,·,-2.7,·,·,·,·
C=C(C)Cn1c(SCc2nc3ccccc3[nH]2)nc2sc3c(c2c1=O)CCCC3,-0.4,·,·,·,·,·,·
C[C@H](CO)N1C[C@H](C)[C@@H](CN(C)Cc2ccc(Oc3ccccc3)cc2)Oc2c(NC(=O)NC3CCCCC3)cccc2C1=O,·,?,0.1,108.4*,88.5,-13.6,105.6*
C[C@H]1CN([C@@H](C)CO)C(=O)c2c(c3ccccc3n2C)-c2ccccc2CO[C@H]1CN(C)Cc1cccnc1,7.5,?,3.5,88.4,26.8,37.1*,62.5*
C[C@H](CO)N1C[C@H](C)[C@@H](CN(C)C(=O)Nc2ccc(F)cc2)Oc2cc(-c3ccc(F)cc3)ccc2S1(=O)=O,·,117.8*,0.5,96.4*,46.2,44.2*,45.5*
COc1ccc(-c2ccc3c(c2)O[C@@H](CN(C)CC2CCOCC2)[C@H](C)CN([C@@H](C)CO)S3(=O)=O)cc1,-0.3,93.2*,15.3,100.3*,100.9*,51.3*,66.8*
C[C@H]1CN([C@@H](C)CO)C(=O)c2c(c3ccccc3n2C)-c2ccccc2CO[C@H]1CN(C)Cc1ccc(F)cc1,·,·,0.8,·,·,·,·
O=S(=O)(Cc1ccccc1)N1CCCCN2[C@H](CO)[C@@H](c3ccc(C#Cc4ccccc4)cc3)[C@H]2C1,·,56.7,1.8,·,·,·,·
CCS(=O)(=O)N1CCCCN2[C@H](CO)[C@H](c3ccc(C#Cc4ccccc4OC)cc3)[C@H]2C1,·,-0.7,0.1,·,·,·,·
Cc1cccc(-c2ccc([C@H]3[C@@H](CO)N4CCCCN(C(=O)NC(C)C)C[C@@H]34)cc2)c1,·,91.5,-0.1,·,·,·,·
C[C@H](CO)N1C[C@H](C)[C@H](CN(C)Cc2ccc(C(=O)Nc3ccccc3N)cc2)Oc2ccc(N(C)C)cc2CC1=O,-0.4,71.9,0.0,·,·,·,·
Cc1cc(N(CC(=O)NC2CCCCCC2)S(C)(=O)=O)ccc1Br,0.3,·,·,·,·,·,·
O=C(CN1C(=O)c2ccccc2S1(=O)=O)Nc1ccccc1C(=O)N1CCCC1,0.3,·,·,·,·,·,·
Cn1cnc(S(=O)(=O)N2CCCCN3[C@H](CO)[C@H](c4ccc(C#CC5CCCC5)cc4)[C@@H]3C2)c1,·,106.6*,-0.4,?,28.9,29.0,33.4*
CC(=O)O[C@H]1CC[C@@]2(C)C(C[C@@H](OC(C)=O)[C@@]3(C)C4=CC(=O)O[C@@H](c5ccoc5)[C@]4(C)CCC23)C1(C)C (stereo partly specified),0.2,·,·,·,·,·,·
C[C@@H]1CCCCO[C@@H](CN(C)C(=O)Cc2ccccc2)[C@@H](C)CN([C@H](C)CO)C(=O)c2cc(NC(=O)Nc3ccc(F)cc3)ccc2O1,-0.2,·,-2.6,·,·,·,·
O=C(c1ccccc1)c1cc(Cl)ccc1NS(=O)(=O)c1ccccc1[N+](=O)[O-],-0.1,·,·,·,·,·,·
C[C@H](CO)N1C[C@H](C)[C@H](CN(C)Cc2ccc3c(c2)OCO3)OCCCC[C@H](C)Oc2ccc(NC(=O)Nc3ccc4c(c3)OCO4)cc2C1=O,-0.9,·,-0.5,·,·,·,·
CC1CC(=O)[C@]2(C)CC[C@]3(C)C(C(=O)C(O)C4[C@@]5(C)CC[C@H](O)C(C)(C(=O)O)C5CC[C@]43C)C2C1C (stereo partly specified),0.5,·,·,·,·,·,·
SMILES,IDH1 mut inh,T cruzi growth-1,GASC1 inh,T cruzi growth-2,T cruzi growth-3,NIH3T3 tox,3T3 cytotox 2
CN(C)CC#Cc1ccc([C@@H]2[C@H]3CN(C(=O)Nc4ccccc4F)CCCCN3[C@H]2CO)cc1,·,68.4,2.2,·,·,·,·
CCCC#Cc1ccc2c(c1)O[C@H](CN(C)Cc1ccncc1)[C@@H](C)CN([C@H](C)CO)S2(=O)=O,1.7,117.5*,7.4,98.3*,?,36.8*,103.6*
C[C@@H]1CN([C@H](C)CO)S(=O)(=O)c2ccc(C3=CCCCC3)cc2O[C@H]1CN(C)S(=O)(=O)c1ccc(F)cc1,2.4,122.2*,-1.5,102.7*,81.8,42.1*,87.8*
O=C(Nc1cc(F)ccc1F)N1CCCCN2[C@H](CO)[C@@H](c3ccc(-c4ccncc4)cc3)[C@@H]2C1,·,88.1,-0.4,·,·,·,·
Cc1cccc(C)c1OCC(=O)Nc1ccc(O)cc1C(=O)O,0.1,·,·,·,·,·,·
Cc1ccc(S(=O)(=O)Nc2ccc3c(c2)CC(=O)N([C@@H](C)CO)C[C@@H](C)[C@H](CN(C)Cc2ccc4c(c2)OCO4)O3)cc1,0.1,99.2*,4.3,103.5*,?,9.0,?
OC[C@@H]1[C@H](c2ccc(-c3cccnc3)cc2)[C@@H]2CN(Cc3ccccn3)CCCCN12,·,94.8,0.3,·,·,·,·
Cc1cccc(S(=O)(=O)N2C[C@H]3[C@@H](c4ccccc42)[C@H](CO)N3Cc2cccnc2)c1,·,85.2,-0.9,·,·,·,·
Cc1occc1C(=O)Nc1sc2c(c1C(=O)NCc1cccnc1)CCCC2,1.4,·,·,·,·,·,·
OC[C@H]1[C@H](c2ccc(Br)cc2)[C@@H]2CN(Cc3ccccn3)CCCCN12,·,108.6*,-1.9,?,55.2,2.8,3.4
